Test results reported in ChEMBL document CHEMBL4033712, “Synthesis and biological evaluation of new C-12(α/β)-(N-) sulfamoyl-phenylamino-14-deoxy-andrographolide derivatives as potent anti-cancer agents” (Bioorg Med Chem Lett, 2017).

Assays:
Assay type in all cases: functional
MDA-MB-231 = assay: Growth inhibition of human MDA-MB-231 cells incubated for 48 hrs by sulforhodamine B assay; settings: MDA-MB-231, 48 h
Method in brief: (§1)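 NCI-60 five-dose screen at 0.01, 0.1, 1, 10 and 100 µM, 48 h incubation, sulforhodamine B end point. GI50 (50% decrease in net growth), TGI (total growth inhibition) and LC50 (net 50% loss of initial cells) taken from log concentration versus % growth inhibition curves.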

TK-10 = assay: Growth inhibition of human TK10 cells incubated for 48 hrs by sulforhodamine B assay; settings: TK-10, 48 h
Method in brief: (§2)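 NCI 60 human tumour cell line panel, five-dose study at 0.01, 0.1, 1, 10 and 100 µM, 48 h incubation. Sulforhodamine B protein-binding dye end point. GI50 (50% decrease in net cell growth), TGI (total growth inhibition) and LC50 (net 50% loss of initial cells) read from log concentration versus % growth inhibition curves.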

A498 = assay: Growth inhibition of human A498 cells incubated for 48 hrs by sulforhodamine B assay; settings: A498, 48 h; method in brief: as §1
OVCAR-5 = assay: Growth inhibition of human OVCAR5 cells incubated for 48 hrs by sulforhodamine B assay; settings: OVCAR-5, 48 h; method in brief: as §1
SF-539 = assay: Growth inhibition of human SF539 cells incubated for 48 hrs by sulforhodamine B assay; settings: SF-539, 48 h; method in brief: as §2
HT-29 = assay: Growth inhibition of human HT-29 cells incubated for 48 hrs by sulforhodamine B assay; settings: HT-29, 48 h; method in brief: as §1
MDA-MB-468 = assay: Growth inhibition of human MDA-MB-468 cells incubated for 48 hrs by sulforhodamine B assay; settings: MDA-MB-468, 48 h; method in brief: as §1
DU-145 = assay: Growth inhibition of human DU145 cells incubated for 48 hrs by sulforhodamine B assay; settings: DU-145, 48 h; method in brief: as §1
HL-60(TB) = assay: Growth inhibition of human HL-60(TB) cells incubated for 48 hrs by sulforhodamine B assay; settings: HL-60, 48 h
Method in brief: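 NCI-60 five-dose screen at 0.01, 0.1, 1, 10 and 100 µM for 48 h, sulforhodamine B read-out. GI50 taken from log concentration versus % growth inhibition curves as the concentration giving 50% decrease in net cell growth.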

NCI-H322M = assay: Growth inhibition of human NCI-H322M cells incubated for 48 hrs by sulforhodamine B assay; method in brief: as §1
SNB-19 = assay: Growth inhibition of human SNB19 cells incubated for 48 hrs by sulforhodamine B assay; settings: SNB-19, 48 h; method in brief: as §2
NCI/ADR-RES = assay: Growth inhibition of human NCI/ADR-RES cells incubated for 48 hrs by sulforhodamine B assay; method in brief: as §1
SW-620 = assay: Growth inhibition of human SW620 cells incubated for 48 hrs by sulforhodamine B assay; settings: SW-620, 48 h; method in brief: as §2
ACHN = assay: Growth inhibition of human ACHN cells incubated for 48 hrs by sulforhodamine B assay; method in brief: as §1
K562 = assay: Growth inhibition of human K562 cells incubated for 48 hrs by sulforhodamine B assay; settings: K562, 48 h; method in brief: as §1
LOX IMVI = assay: Growth inhibition of human LOXIMVI cells incubated for 48 hrs by sulforhodamine B assay; method in brief: as §1
KM12 = assay: Growth inhibition of human KM12 cells incubated for 48 hrs by sulforhodamine B assay; settings: KM12, 48 h; method in brief: as §1
SF-268 = assay: Growth inhibition of human SF268 cells incubated for 48 hrs by sulforhodamine B assay; settings: SF-268, 48 h; method in brief: as §2
A549 = assay: Growth inhibition of human A549/ATCC cells incubated for 48 hrs by sulforhodamine B assay; settings: A549, 48 h; method in brief: as §1
786-0 = assay: Growth inhibition of human 786-0 cells incubated for 48 hrs by sulforhodamine B assay; settings: 786-0, 48 h; method in brief: as §1
COLO 205 = assay: Growth inhibition of human COLO205 cells incubated for 48 hrs by sulforhodamine B assay; settings: COLO 205, 48 h; method in brief: as §1
IGROV-1 = assay: Growth inhibition of human IGROV1 cells incubated for 48 hrs by sulforhodamine B assay; settings: IGROV-1, 48 h; method in brief: as §1
HCC 2998 = assay: Growth inhibition of human HCC2998 cells incubated for 48 hrs by sulforhodamine B assay; settings: HCC 2998, 48 h; method in brief: as §1
SK-MEL-2 = assay: Growth inhibition of human SK-MEL-2 cells incubated for 48 hrs by sulforhodamine B assay; settings: SK-MEL-2, 48 h; method in brief: as §2
CCRF-CEM = assay: Growth inhibition of human CCRF-CEM cells incubated for 48 hrs by sulforhodamine B assay; method in brief: as §1
SN12C = assay: Growth inhibition of human SN12C cells incubated for 48 hrs by sulforhodamine B assay; method in brief: as §2
HCT-116 = assay: Growth inhibition of human HCT116 cells incubated for 48 hrs by sulforhodamine B assay; settings: HCT-116, 48 h; method in brief: as §1
SK-MEL-28 = assay: Growth inhibition of human SK-MEL-28 cells incubated for 48 hrs by sulforhodamine B assay; settings: SK-MEL-28, 48 h; method in brief: as §2
[1] = read-out: LC50 (the source's name)

C=C1CC[C@@H]2[C@](C)(COC(C)=O)[C@H](OC(C)=O)CC[C@@]2(C)[C@H]1CC(Nc1ccc(S(=O)(=O)Nc2nccs2)cc1)C1=CCOC1=O (some centres undefined) showed a GI50 (MDA-MB-231) of 3.3 µM, an LC50 (concentration giving net 50% loss of initial cells) (MDA-MB-231) of 37.6 µM and a TGI (MDA-MB-231) of 8.25 µM. It also gave a GI50 (TK-10) of 9.45 µM, a TGI (TK-10) of 21.2 µM and a CC50 (TK-10; [1]) of 46.1 µM. The GI50 (A498) was 18.2 µM, the LC50 (concentration giving net 50% loss of initial cells) (A498) was 58.5 µM and the TGI (A498) was 32.6 µM. It also gave a GI50 (OVCAR-5) of 4.82 µM, an LC50 (concentration causing net 50% loss of initial cells) (OVCAR-5) of 46.9 µM and a TGI (OVCAR-5) of 17.6 µM. For the same molecule, the GI50 (SF-539) was 2.35 µM, the TGI (SF-539) was 6.31 µM and the CC50 (SF-539; [1]) was 23.5 µM. The GI50 (HT-29) was 2.17 µM, the TGI (HT-29) was 4.7 µM and the CC50 (HT-29; [1]) was 15.8 µM. It also gave a GI50 (MDA-MB-468) of 1.83 µM, a TGI (MDA-MB-468) of 4.43 µM and a CC50 (MDA-MB-468; [1]) of 14.1 µM. The GI50 (DU-145) was 4.47 µM, the TGI (DU-145) was 15.8 µM and the CC50 (DU-145; [1]) was 39.8 µM. The GI50 (HL-60(TB)) was 3.01 µM, the TGI (HL-60(TB)) was 13.3 µM and the CC50 (HL-60(TB); [1]) was > 100 µM. For the same molecule, the GI50 (NCI-H322M) was 12 µM, the TGI (NCI-H322M) was 24.9 µM and the CC50 (NCI-H322M; [1]) was 51.6 µM. For the same molecule, the GI50 (SNB-19) was 4.36 µM, the TGI (SNB-19) was 16.1 µM and the CC50 (SNB-19; [1]) was 46 µM. The GI50 (NCI/ADR-RES) was 2.97 µM, the LC50 (concentration giving net 50% loss of initial cells) (NCI/ADR-RES) was > 100 µM and the TGI (NCI/ADR-RES) was 12.7 µM. It also gave a GI50 (SW-620) of 1.85 µM, a TGI (SW-620) of 3.98 µM and a CC50 (SW-620; [1]) of 8.55 µM. The GI50 (ACHN) was 5.99 µM, the TGI (ACHN) was 18.9 µM and the CC50 (ACHN; [1]) was 45 µM. For the same molecule, the GI50 (K562) was 3.6 µM, the TGI (K562) was 29 µM and the CC50 (K562; [1]) was > 100 µM. The GI50 (LOX IMVI) was 1.59 µM, the TGI (LOX IMVI) was 3.31 µM and the CC50 (LOX IMVI; [1]) was 6.92 µM. It also gave a GI50 (KM12) of 7.57 µM, a TGI (KM12) of 21.7 µM and a CC50 (KM12; [1]) of 53.3 µM. For the same molecule, the GI50 (SF-268) was 11.3 µM, the TGI (SF-268) was 25.9 µM and the CC50 (SF-268; [1]) was 59.1 µM. For the same molecule, the GI50 (A549) was 3.67 µM, the TGI (A549) was 11.2 µM and the CC50 (A549; [1]) was 40.4 µM. The GI50 (786-0) was 2.54 µM, the LC50 (concentration giving net 50% loss of initial cells) (786-0) was 23.6 µM and the TGI (786-0) was 6.74 µM. The GI50 (COLO 205) was 3.14 µM, the TGI (COLO 205) was 10.5 µM and the CC50 (COLO 205; [1]) was 48.9 µM. For the same molecule, the GI50 (IGROV-1) was 4.54 µM, the TGI (IGROV-1) was 17.1 µM and the CC50 (IGROV-1; [1]) was 47.5 µM. It also gave a GI50 (HCC 2998) of 7.78 µM, a TGI (HCC 2998) of 21.3 µM and a CC50 (HCC 2998; [1]) of 50.3 µM. It also gave a GI50 (SK-MEL-2) of 10.6 µM, a TGI (SK-MEL-2) of 24.3 µM and a CC50 (SK-MEL-2; [1]) of 56.1 µM. The GI50 (CCRF-CEM) was 2.28 µM, the TGI (CCRF-CEM) was 6.76 µM and the CC50 (CCRF-CEM; [1]) was > 100 µM. It also gave a GI50 (SN12C) of 1.87 µM, a TGI (SN12C) of 4.39 µM and a CC50 (SN12C; [1]) of 14.3 µM. For the same molecule, the GI50 (HCT-116) was 1.75 µM, the TGI (HCT-116) was 3.75 µM and the CC50 (HCT-116; [1]) was 8 µM. It also gave a GI50 (SK-MEL-28) of 3.95 µM, an LC50 (50% net cell kill) (SK-MEL-28) of 41.8 µM and a TGI (SK-MEL-28) of 15.1 µM.
